Source: PubChem
Compounds with a hit are over-represented: about 2.3% of the library has one in this group of screens.
STAT1 inh-1 = STAT1 signaling inhibition; NIH 3T3 STAT1-luciferase reporter, IFN-gamma, luminescence; inhibition, % at 5.5 µM; 200,000 compounds, 0.35% hits; AID 920;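 active means inhibition above a set limit, the mean inhibition across all tested compounds plus 3 SD, cut at about 34% in these data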;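 further: 0% = IFN-gamma with DMSO and 100% = IFN-gamma with 300 µM nifuroxazide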
STAT3 inh = inhibitors of IL-6 induced STAT3 signaling; U3A cells, IL-6 STAT3-luciferase reporter, luminescence; host cell line lacks STAT1; inhibition, % at 5.5 µM; 190,000 compounds, 0.89% hits; AID 862;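 active means inhibition above the mean inhibition across all screened compounds plus 3 SD, cut at about 44% in these data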;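 further: 0% = DMSO only wells and 100% = 100 µM nifuroxazide control wells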
HSP90 inh = blocks HSP90-mediated luciferase refolding in reticulocyte lysate; Rabbit reticulocyte lysate, luciferase refolding luminescence, 3 h; inhibition, % at 5.6 µM; 290,000 compounds, 0.91% hits; AID 1789;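 active means inhibition above the screen-wide mean plus 3 SD, computed separately per campaign, cut at about 16% in these data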;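 further: 0% = DMSO wells and 100% = 60 µM geldanamycin wells; inhibitors lower the luminescence because luciferase stays unfolded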
STAT3 activator = STAT3 signaling activation. U3A cells, IL-6 STAT3-luciferase reporter, luminescence; 100% = signal with IL-6 EC80 alone. AID 871. activation (% of control), % at 5.6 µM. 190,000 compounds, 0.91% hits;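 active means activation above the screen-wide mean of compound activation plus 3 SD, cut at about 130% in these data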;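 further: 0% = background luminescence of wells with medium and substrate only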
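Material: human U3A cells carrying STAT3-luciferase construct. Measured by: reporter luminescence signal. Timing: compound 1 h, then IL-6 6 h at 37 °C.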
C8 TRAIL sens = caspase-8 TRAIL sensitization; inhibition (viability loss, TRAIL sensitization), % at 10 µM; AID 624354; NB7+C8 cells + TRAIL, ATPlite viability luminescence; 360,000 compounds, 1% hits;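 active means compounds causing at least 50% loss of cell viability in the single-dose screen, relative to plate controls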
PPC-1+TRAIL kill = PPC-1 cancer cell killing with TRAIL present; PPC-1 cells + TRAIL, ATPLite viability luminescence; cell killing (% activity), % at 4 µM or 5 µM; 220,000 compounds, 0.41% hits;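 active means cell killing above 50% in the first pass at 4 µM, then a duplicate retest at 5 µM averaging 50% or more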;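 further: plate controls were cells with TRAIL plus DMSO for no effect and medium-only wells lacking cells for full effect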
STAT1 inh-2 = STAT1 inhibition, confirmation assay; shares compounds with STAT1 inh-1; NIH 3T3 STAT1-luciferase reporter, IFN-gamma, luminescence; inhibition, % at 5.5 µM; 200 compounds, 55% hits;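 active means triplicate mean inhibition exceeding the hit cutoff computed for the primary STAT1 screen, cut at about 35% in these data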;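 further: 0% = DMSO with IFN-gamma and 100% = 300 µM nifuroxazide with IFN-gamma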
NFkB inh = inhibits NF-kappaB, counter-screen to STAT1 inhibitors. shares compounds with STAT1 inh-1. HEK293T NF-kB luciferase reporter, TNF-alpha induced, luminescence. inhibition, % at 5.7 µM. 200 compounds, 30% hits. AID 1303;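 active means inhibition above the mean of solvent-only control wells plus 3 SD of those wells, cut at about 15% in these data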;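 further: 0% = DMSO with TNF-alpha and 100% = MG-132 control with TNF-alpha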
STAT3 inh 2 = inhibits STAT3, counter-screen to STAT1 inhibitors; shares compounds with STAT1 inh-1; U3A cells, IL-6 STAT3 luciferase reporter, luminescence; cells lacking STAT1; inhibition, % at 5.7 µM; 200 compounds, 20% hits;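 active means inhibition above the mean of solvent-only control wells plus 3 SD, set per campaign, cut at about 25% in these data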;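 further: 0% = IL-6 plus DMSO and 100% = IL-6 plus nifuroxazide control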
An asterisk follows results filed as active.

O=C(O)C1=C(C(=O)Nc2cccc(C(F)(F)F)c2)CCCC1 was read as STAT1 inh-1 4, STAT3 inh 9, HSP90 inh 4, STAT3 activator 94 and C8 TRAIL sens -5.
`O=C1/C(=C/c2ccc([N+](=O)[O-])cc2)C=C(c2ccccc2)N1c1ccccc1` gave STAT1 inh-1 -7, STAT3 inh 11, HSP90 inh -2, STAT3 activator 100, C8 TRAIL sens 11 and PPC-1+TRAIL kill 12.
NC(=O)c1ccc(NC(=O)Nc2ccc3c(c2)OCO3)cc1 was read as HSP90 inh 2 and C8 TRAIL sens 32.
CCOC(=O)N1CCN(C(=O)c2ccc3c(=O)n(-c4ccccc4F)c(=S)[nH]c3c2)CC1 was read as STAT1 inh-1 40*, STAT3 inh 17, HSP90 inh -1, STAT3 activator 89, C8 TRAIL sens 2, PPC-1+TRAIL kill 10, STAT1 inh-2 13, NFkB inh -12 and STAT3 inh 2 0.
`COC(=O)CCS(=O)(=O)c1nc(-c2ccccc2)cc(C(F)(F)F)n1` gave STAT1 inh-1 38*, STAT3 inh 13, HSP90 inh 1, STAT3 activator 92, C8 TRAIL sens 6, PPC-1+TRAIL kill 1, STAT1 inh-2 42*, NFkB inh -14 and STAT3 inh 2 4.
CCOC(=O)C(=CNc1cc(C)nn1-c1ccccc1)C(=O)OCC was read as STAT1 inh-1 52*, STAT3 inh 12, HSP90 inh 1, STAT3 activator 92, C8 TRAIL sens -3, PPC-1+TRAIL kill 1, STAT1 inh-2 46*, NFkB inh 0 and STAT3 inh 2 6.
`O=C(O)C(Cc1ccccc1)N=Cc1c(O)c2ccccc2oc1=O` (centres undefined) gave STAT1 inh-1 41*, STAT3 inh 10, HSP90 inh 0, STAT3 activator 95, C8 TRAIL sens -3, PPC-1+TRAIL kill 3, STAT1 inh-2 19, NFkB inh -5 and STAT3 inh 2 -24.
Screening Clc1ccc(C[n+]2cc(-c3ccccc3)n3c2CCCCC3)c(Cl)c1 returned STAT1 inh-1 40*, STAT3 inh 26, HSP90 inh 2, STAT3 activator 79, C8 TRAIL sens 35, PPC-1+TRAIL kill 36, STAT1 inh-2 28, NFkB inh -9 and STAT3 inh 2 26*.
Screening N#CCC(=O)Nc1ccc(C(=O)OCc2ccccc2Oc2ccccc2)cc1 returned HSP90 inh 0 and C8 TRAIL sens 1.
`CC(C)C(=O)NC(=S)Nc1ccc(S(=O)(=O)N(C)C)cc1` gave STAT1 inh-1 6, STAT3 inh 4, HSP90 inh 2, STAT3 activator 98, C8 TRAIL sens -16 and PPC-1+TRAIL kill 19.
For COC1=C(Nc2ccc(O)cc2)C(=O)c2ccccc2C1=O the results were STAT1 inh-1 -10, STAT3 inh -16, HSP90 inh -2, STAT3 activator 111, C8 TRAIL sens 9 and PPC-1+TRAIL kill 28.
O=C(CCl)Nc1c[nH]c(=O)[nH]c1=O was read as STAT1 inh-1 -8, STAT3 inh 12, HSP90 inh 3, STAT3 activator 94, C8 TRAIL sens -7 and PPC-1+TRAIL kill 6.
CCC(=O)Nc1ccc(-c2nc3ccccc3c(=O)o2)cc1 was read as STAT1 inh-1 39*, STAT3 inh 32, HSP90 inh 3, STAT3 activator 76, C8 TRAIL sens 48, PPC-1+TRAIL kill 41, STAT1 inh-2 19, NFkB inh 14 and STAT3 inh 2 -3.
`CCSc1nc2c(c(=O)n1CC)SC(C)C2` (centres undefined) gave STAT1 inh-1 7, STAT3 inh 4, HSP90 inh 0, STAT3 activator 103, C8 TRAIL sens -12 and PPC-1+TRAIL kill 14.
Screening CCCSc1nnc(N2C(=O)CC(c3ccsc3)C3=C2CCCC3=O)s1 (centres undefined) returned STAT1 inh-1 6, STAT3 inh 7, HSP90 inh -1, STAT3 activator 98, C8 TRAIL sens -1 and PPC-1+TRAIL kill -8.
CC(C)(C)C1CCc2c(sc(NC(=O)c3cccs3)c2C(N)=O)C1 (centres undefined) was read as STAT1 inh-1 54*, STAT3 inh 8, HSP90 inh 7, STAT3 activator 94, C8 TRAIL sens 42, PPC-1+TRAIL kill 24, STAT1 inh-2 -58, NFkB inh -6 and STAT3 inh 2 -21.
For COCC(C)NC(=O)CCS(=O)(=O)c1nc(-c2ccc(OC)cc2)cc(C(F)(F)F)n1 (centres undefined) the results were STAT1 inh-1 43*, STAT3 inh 8, HSP90 inh 4, STAT3 activator 97, C8 TRAIL sens -14, PPC-1+TRAIL kill 10, STAT1 inh-2 51*, NFkB inh -1 and STAT3 inh 2 9.
Cc1cc(NC(=O)CCCS(=O)(=O)c2nc(-c3cccs3)cc(C(F)(F)F)n2)no1 was read as STAT1 inh-1 47*, STAT3 inh 16, HSP90 inh 1, STAT3 activator 90, C8 TRAIL sens -7, PPC-1+TRAIL kill -34, STAT1 inh-2 48*, NFkB inh -5 and STAT3 inh 2 3.
For Nc1ccc(-c2nc3c(Cl)cc(N)cc3[nH]2)cc1 the results were STAT1 inh-1 41*, STAT3 inh 26, HSP90 inh -2, STAT3 activator 79, C8 TRAIL sens 2, PPC-1+TRAIL kill 3, STAT1 inh-2 30, NFkB inh 35* and STAT3 inh 2 28*.
Screening C[C@H](NC(=O)N1CCn2c1nc1ccccc12)C(=O)NC1CCCCC1 returned HSP90 inh -6 and C8 TRAIL sens 2.
CSc1ccccc1NC(=O)Nc1ccc(Cl)cc1 was read as STAT1 inh-1 1, STAT3 inh 41, HSP90 inh 4, STAT3 activator 69, C8 TRAIL sens 23 and PPC-1+TRAIL kill 13.
Screening O=C(Nc1ccc(Cl)c(Cl)c1)C1=Cc2ccccc2OC1 returned STAT1 inh-1 -27, STAT3 inh 3, HSP90 inh 1, STAT3 activator 101, C8 TRAIL sens -3 and PPC-1+TRAIL kill -14.
Screening CCOC(=O)N1CCN(C(=O)c2ccc(-n3c(=S)[nH]c4ccccc4c3=O)cc2)CC1 returned STAT1 inh-1 60*, STAT3 inh 20, HSP90 inh -1, STAT3 activator 86, C8 TRAIL sens -9, PPC-1+TRAIL kill -4, STAT1 inh-2 48*, NFkB inh 8 and STAT3 inh 2 9.
